Where two headings read alike, the source gives them in different places.
Legend:
MCF-7 (breast cancer) = test: In vitro cell viability assay; format: cell-based; conditions: Homo sapiens, MCF7, 48 h, read-out: IC50 MCF-7
HCT116 (colon cancer) = test: In vitro cell viability assay; format: cell-based; conditions: Homo sapiens
TOP2α = TOP2α (Homo sapiens, UniProt P11388); test: TOP2-mediated pBR322 DNA relaxation assay; format: biochemical
[1] = target: human recombinant HDAC1 enzyme (Homo sapiens, UniProt Q13547); test: HDACs activity assay, HDAC1; format: biochemical
A549 (lung cancer) = test: In vitro cell viability assay; format: cell-based; conditions: Homo sapiens, A549, 48 h, read-out: IC50 A549
[2] = test system: HCT116, MCF-7 and A549 cell lines; test: In vitro cell viability assay; format: cell-based; conditions: Homo sapiens, read-out: IC50 range against the three tested cell lines
Outline: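 Cells were grown in 10% FBS at 37 °C, 5% CO2, seeded in DMEM and held 24 h to 60%–70% confluency. They were then exposed to graded test compound concentrations or vehicle for 48 h. 10% CCK8 was added for 1–4 h at 37 °C and absorbance read at 450. IC50 was computed by the Logit method; three experiments.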

TOP1 = TOP1 (Bos taurus, UniProt F1MN93); test: TOP1-mediated pBR322 DNA relaxation assay; format: biochemical; conditions: 100 μmol/L
γH2AX in HCT116 cells = test: Western blot for γH2AX; format: cell-based, human; conditions: 0.5 and 5 μmol/L, 24 h
Outline: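 HCT116 seeded at 35 × 10^4 cells/well, treated 24 h with test compound or vehicle. Cells washed in cold PBS, lysed 30 min on ice in RIPA with protease and phosphatase inhibitors, protein quantified by BCA. 30 μg resolved by SDS-PAGE, transferred to PVDF, blocked 2 h in 5% BSA, primary antibody overnight at 4 °C, secondary 1.5 h, infrared imaging.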

[3] = test system: hematological cell lines (HL60, K562 and HEL); test: Antiproliferative activity, hematological cell lines together; format: cell-based; conditions: read-out: IC50 range toward hematological cell lines
[4] = In vitro metabolic stability in mice liver microsomes; format: in vitro ADME; conditions: female, ICR, mouse, liver microsomes, pH 7.4
HCT116 xenograft = test: In vivo tumor growth inhibition assay against HCT116 xenograft; conditions: bid
[5] = HCT-116, 48 h, read-out: IC50 HCT116

human recombinant HDAC1 enzyme, sequence (Q13547 whole entry): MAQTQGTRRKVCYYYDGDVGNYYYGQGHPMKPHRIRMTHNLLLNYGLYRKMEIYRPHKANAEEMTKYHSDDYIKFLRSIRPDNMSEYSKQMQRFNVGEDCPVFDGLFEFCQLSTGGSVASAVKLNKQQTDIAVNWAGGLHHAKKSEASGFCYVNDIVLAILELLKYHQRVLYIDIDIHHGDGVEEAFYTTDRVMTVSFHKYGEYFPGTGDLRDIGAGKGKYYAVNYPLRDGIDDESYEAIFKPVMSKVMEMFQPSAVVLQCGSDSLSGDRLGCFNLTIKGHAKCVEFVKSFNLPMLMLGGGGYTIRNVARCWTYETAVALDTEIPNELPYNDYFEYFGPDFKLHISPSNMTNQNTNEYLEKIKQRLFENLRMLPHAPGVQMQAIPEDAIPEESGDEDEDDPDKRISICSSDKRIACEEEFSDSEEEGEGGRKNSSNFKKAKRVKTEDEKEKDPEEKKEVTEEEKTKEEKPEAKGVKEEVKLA
TOP2α, sequence (P11388 whole entry): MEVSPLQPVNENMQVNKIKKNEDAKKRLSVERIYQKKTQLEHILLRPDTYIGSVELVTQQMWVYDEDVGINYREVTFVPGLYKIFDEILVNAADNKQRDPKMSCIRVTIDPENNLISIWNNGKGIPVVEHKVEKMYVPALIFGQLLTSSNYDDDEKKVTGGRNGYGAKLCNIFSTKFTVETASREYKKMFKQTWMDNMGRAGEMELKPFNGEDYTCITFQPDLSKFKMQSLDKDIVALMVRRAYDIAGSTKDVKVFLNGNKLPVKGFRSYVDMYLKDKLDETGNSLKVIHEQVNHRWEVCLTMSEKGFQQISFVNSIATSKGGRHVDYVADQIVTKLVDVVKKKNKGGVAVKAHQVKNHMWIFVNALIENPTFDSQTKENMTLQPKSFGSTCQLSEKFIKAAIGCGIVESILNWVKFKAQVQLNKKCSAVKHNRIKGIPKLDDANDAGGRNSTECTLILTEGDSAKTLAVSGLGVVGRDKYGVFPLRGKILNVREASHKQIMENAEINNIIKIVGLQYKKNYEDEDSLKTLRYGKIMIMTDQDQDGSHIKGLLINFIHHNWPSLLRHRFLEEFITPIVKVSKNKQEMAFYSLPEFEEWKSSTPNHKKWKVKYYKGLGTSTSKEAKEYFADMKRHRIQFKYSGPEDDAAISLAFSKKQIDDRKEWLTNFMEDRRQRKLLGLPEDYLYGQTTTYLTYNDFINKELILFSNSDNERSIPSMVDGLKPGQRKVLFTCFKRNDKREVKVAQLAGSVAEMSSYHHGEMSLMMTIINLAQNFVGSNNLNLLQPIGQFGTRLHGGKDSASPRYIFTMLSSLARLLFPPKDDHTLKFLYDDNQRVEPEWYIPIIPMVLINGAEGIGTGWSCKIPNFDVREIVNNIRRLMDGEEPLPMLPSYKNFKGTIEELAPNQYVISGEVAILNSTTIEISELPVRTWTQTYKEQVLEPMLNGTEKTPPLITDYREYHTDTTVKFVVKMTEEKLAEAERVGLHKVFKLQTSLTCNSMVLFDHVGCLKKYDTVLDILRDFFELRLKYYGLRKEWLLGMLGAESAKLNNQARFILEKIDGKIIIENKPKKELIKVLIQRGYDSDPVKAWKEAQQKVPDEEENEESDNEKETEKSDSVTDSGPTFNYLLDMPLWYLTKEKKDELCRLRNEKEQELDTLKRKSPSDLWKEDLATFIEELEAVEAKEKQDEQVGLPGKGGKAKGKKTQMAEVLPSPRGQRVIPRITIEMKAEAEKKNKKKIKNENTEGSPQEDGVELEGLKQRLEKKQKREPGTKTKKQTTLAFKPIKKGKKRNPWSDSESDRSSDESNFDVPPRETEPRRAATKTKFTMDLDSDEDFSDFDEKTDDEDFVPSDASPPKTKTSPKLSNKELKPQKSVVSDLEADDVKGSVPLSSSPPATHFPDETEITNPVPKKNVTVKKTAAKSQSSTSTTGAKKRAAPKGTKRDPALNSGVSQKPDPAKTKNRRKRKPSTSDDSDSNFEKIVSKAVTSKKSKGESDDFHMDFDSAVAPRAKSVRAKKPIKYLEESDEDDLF
TOP1, sequence (F1MN93 1-767): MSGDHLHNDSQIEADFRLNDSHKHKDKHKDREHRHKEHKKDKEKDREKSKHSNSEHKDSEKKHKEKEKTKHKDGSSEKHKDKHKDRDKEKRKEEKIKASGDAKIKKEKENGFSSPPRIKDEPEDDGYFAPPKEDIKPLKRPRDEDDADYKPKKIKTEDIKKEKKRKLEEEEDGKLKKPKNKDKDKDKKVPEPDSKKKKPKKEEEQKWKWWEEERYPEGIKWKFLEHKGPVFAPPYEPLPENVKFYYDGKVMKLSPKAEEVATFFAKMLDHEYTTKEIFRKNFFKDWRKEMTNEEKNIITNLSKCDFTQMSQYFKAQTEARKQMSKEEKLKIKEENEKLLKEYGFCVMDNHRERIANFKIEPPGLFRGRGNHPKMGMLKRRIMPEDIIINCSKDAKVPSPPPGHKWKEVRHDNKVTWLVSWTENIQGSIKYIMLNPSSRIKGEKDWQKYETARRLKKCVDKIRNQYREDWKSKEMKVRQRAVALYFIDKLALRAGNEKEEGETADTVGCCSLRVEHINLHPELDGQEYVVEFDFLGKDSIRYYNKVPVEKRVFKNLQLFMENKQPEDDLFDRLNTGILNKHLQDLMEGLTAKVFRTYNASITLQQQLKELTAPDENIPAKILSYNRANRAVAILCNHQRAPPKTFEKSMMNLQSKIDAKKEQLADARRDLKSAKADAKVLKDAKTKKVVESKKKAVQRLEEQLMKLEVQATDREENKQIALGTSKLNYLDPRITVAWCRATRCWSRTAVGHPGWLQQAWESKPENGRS

With `CN1c2ccccc2C(=O)N2[C@H](C(=O)NCCCCCCC(=O)NO)Cc3c([nH]c4ccccc34)[C@@H]12` [Compound 20a, (7S,13bS)-N-(7-(Hydroxyamino)-7-oxoheptyl)-14-methyl-5-oxo-5,7,8,13,13b,14-hexahydroindolo[2′,3′:3,4]pyrido[2,1-b]quinazoline-7-carboxamide] the IC50 (MCF-7 (breast cancer)) was 15000 ± 2500 nM, the IC50 (HCT116 (colon cancer); [5]) was 7200 ± 520 nM and the “TOP2 inhibitory activity (relaxation assay)” value (shortened to “TOP2 inhibitory activity”) (TOP2α; 100 μmol/L) was “inactive”. It also gave an IC50 [1] of 27 ± 2.3 nM, an IC50 (A549 (lung cancer)) of 27000 ± 2100 nM and an IC50 [2] of 7200 to 27000 nM.
In the case of `CC[C@@]1(O)C(=O)OCc2c1cc1n(c2=O)Cc2cc3ccccc3nc2-1` [CPT, Camptothecin], the “TOP1 relaxation activity (supercoiled DNA band)” value (TOP1) is reported as “obviously supercoiled DNA accumulation”.
In the case of `O=C(CCCCCCC(=O)Nc1ccccc1)NO` [Compound 1, vorinostat], the “Expression of γH2AX” value (γH2AX in HCT116 cells) is reported as “no increase”.
With `CN1c2ccccc2C(=O)N2[C@H](C(=O)NCCCCCC(=O)NO)Cc3c([nH]c4ccccc34)[C@@H]12` [Compound 20b, (7S,13bS)-N-(6-(Hydroxyamino)-6-oxohexyl)-14-methyl-5-oxo-5,7,8,13,13b,14-hexahydroindolo[2′,3′:3,4]pyrido[2,1-b]quinazoline-7-carboxamide] the IC50 (MCF-7 (breast cancer)) was over 50000 nM, the IC50 (HCT116 (colon cancer); [5]) was 11000 ± 1300 nM and the “TOP2 inhibitory activity” value (TOP2α; 100 μmol/L) was “inactive”. It also gave an IC50 [1] of 53 ± 4.5 nM and an IC50 (A549 (lung cancer)) of over 50000 nM.
For `CN1c2ccccc2C(=O)N2[C@@H](C(=O)Nc3ccc(C(=O)Nc4ccccc4N)cc3)Cc3c([nH]c4ccccc34)[C@H]12` [ent-30a, (7R,13bR)-N-(4-((2-Aminophenyl)carbamoyl)phenyl)-14-methyl-5-oxo-5,7,8,13,13b,14-hexahydroindolo[2′,3′:3,4]pyrido[2,1-b]quinazoline-7-carboxamide], the IC50 (MCF-7 (breast cancer)) was 17000 ± 1800 nM, the IC50 (HCT116 (colon cancer); [5]) was 2900 ± 2000 nM and the IC50 [1] was 22 ± 2.1 nM. For the same compound, the IC50 (A549 (lung cancer)) was 5400 ± 480 nM.
In the case of `CN1c2ccccc2C(=O)N2[C@H](C(=O)Nc3ccc(C(=O)NO)cc3)Cc3c([nH]c4ccccc34)[C@@H]12` [Compound 32, (7S,13bS)-N-(4-(Hydroxycarbamoyl)phenyl)-14-methyl-5-oxo-5,7,8,13,13b,14-hexahydroindolo[2′,3':3,4]pyrido[2,1-b]quinazoline-7-carboxamide], the IC50 (MCF-7 (breast cancer)) is reported as 13000 ± 1400 nM, the IC50 (HCT116 (colon cancer); [5]) is reported as 2200 ± 180 nM and the “TOP2 inhibitory activity” value (TOP2α; 50 μmol/L) is reported as “remarkable TOP2 inhibitory activities”. For the same compound, the “TOP2 inhibitory activity” value (TOP2α; 100 μmol/L) was “remarkable TOP2 inhibitory activities”, the IC50 [1] was 260 ± 24 nM and the IC50 (A549 (lung cancer)) was 11000 ± 1200 nM.
Compound `CN1c2ccccc2C(=O)N2[C@@H](C(=O)Nc3ccc(C(=O)NO)cc3)Cc3c([nH]c4ccccc34)[C@H]12` [ent-32, (7R,13bR)-N-(4-(Hydroxycarbamoyl)phenyl)-14-methyl-5-oxo-5,7,8,13,13b,14-hexahydroindolo[2′,3′:3,4]pyrido[2,1-b]quinazoline-7-carboxamide] has an IC50 (MCF-7 (breast cancer)) of 5300 ± 500 nM, an IC50 (HCT116 (colon cancer); [5]) of 1600 ± 130 nM and an IC50 [1] of 10 ± 0.8 nM. It also gave an IC50 (A549 (lung cancer)) of 12000 ± 1500 nM.
Compound `CN1c2ccccc2C(=O)N2[C@H](C(=O)Nc3ccc(/C=C/C(=O)NO)cc3)Cc3c([nH]c4ccccc34)[C@@H]12` [Compound 25a, (7S,13bS)-N-(4-((E)-3-(Hydroxyamino)-3-oxoprop-1-en-1-yl)phenyl)-14-methyl-5-oxo-5,7,8,13,13b,14-hexahydroindolo[2′,3′:3,4]pyrido[2,1-b]quinazoline-7-carboxamide] has an IC50 (MCF-7 (breast cancer)) of 3000 ± 250 nM, an IC50 [3] of 340 to 1000 nM and an IC50 (HCT116 (colon cancer); [5]) of 630 ± 520 nM. The “TOP2 inhibitory activity” value (TOP2α; 50 μmol/L) was “remarkable TOP2 inhibitory activities”, the “TOP2 inhibitory activity” value (TOP2α; 100 μmol/L) was “remarkable TOP2 inhibitory activities” and the IC50 [1] was 89 ± 6.2 nM. For the same compound, the half-life at 1 μmol/L [4] was 9.86 min, the IC50 (A549 (lung cancer)) was 10000 ± 1200 nM and the “Tumor growth inhibition (TGI)” value (HCT116 xenograft; 20 mg/kg, i.p., 14 consecutive days) was 2.2%.
With `CN1c2ccccc2C(=O)N2[C@H](C(=O)Nc3cccc(/C=C/C(=O)NO)c3)Cc3c([nH]c4ccccc34)[C@@H]12` [Compound 25b, (7S,13bS)-N-(3-((E)-3-(Hydroxyamino)-3-oxoprop-1-en-1-yl)phenyl)-14-methyl-5-oxo-5,7,8,13,13b,14-hexahydroindolo[2′,3′:3,4]pyrido[2,1-b]quinazoline-7-carboxamide] the IC50 (MCF-7 (breast cancer)) was 2200 ± 180 nM, the IC50 (HCT116 (colon cancer); [5]) was 520 ± 360 nM and the “TOP2 inhibitory activity” value (TOP2α; 50 μmol/L) was “remarkable TOP2 inhibitory activities”. The “TOP2 inhibitory activity” value (TOP2α; 100 μmol/L) was “remarkable TOP2 inhibitory activities”, the IC50 [1] was 31 ± 2.3 nM and the IC50 (A549 (lung cancer)) was 15000 ± 1400 nM.
For “Evodiamine [Compound 6, reference compound]”, the “Expression of γH2AX” value (γH2AX in HCT116 cells) was “no increase” and the “Tumor growth inhibition (TGI)” value (HCT116 xenograft; 150 mg/kg, p.o., 21 days (dose of the combination not given)) was 45.53%.
`CN1c2ccccc2C(=O)N2[C@@H](C(=O)Nc3cccc(/C=C/C(=O)NO)c3)Cc3c([nH]c4ccccc34)[C@H]12` [ent-25b, (7R,13bR)-N-(3-((E)-3-(Hydroxyamino)-3-oxoprop-1-en-1-yl)phenyl)-14-methyl-5-oxo-5,7,8,13,13b,14-hexahydroindolo[2′,3′:3,4]pyrido[2,1-b]quinazoline-7-carboxamide] gave an IC50 (MCF-7 (breast cancer)) of 12000 ± 1500 nM, an IC50 (HCT116 (colon cancer); [5]) of 3100 ± 280 nM and an IC50 [1] of 10 ± 0.6 nM. The IC50 (A549 (lung cancer)) was 20000 ± 2400 nM.
`CN1c2ccccc2C(=O)N2[C@@H](C(=O)Nc3ccc(/C=C/C(=O)NO)cc3)Cc3c([nH]c4ccccc34)[C@H]12` [ent-25a, (7R,13bR)-N-(4-((E)-3-(Hydroxyamino)-3-oxoprop-1-en-1-yl)phenyl)-14-methyl-5-oxo-5,7,8,13,13b,14-hexahydroindolo[2′,3′:3,4]pyrido[2,1-b]quinazoline-7-carboxamide] showed an IC50 (MCF-7 (breast cancer)) of 1600 ± 140 nM, an IC50 (HCT116 (colon cancer); [5]) of 530 ± 450 nM and an IC50 [1] of 18 ± 1.6 nM. For the same compound, the IC50 (A549 (lung cancer)) was 2800 ± 220 nM.
With `CN1c2ccc(F)cc2C(=O)N2[C@H](C(=O)Nc3ccc(C(=O)Nc4ccccc4N)cc3)Cc3c([nH]c4ccccc34)[C@@H]12` [Compound 30b, (7S,13bS)-N-(4-((2-Aminophenyl)carbamoyl)phenyl)-3-fluoro-14-methyl-5-oxo-5,7,8,13,13b,14-hexahydroindolo[2′,3′:3,4]pyrido[2,1-b]quinazoline-7-carboxamide] the IC50 (MCF-7 (breast cancer)) was over 50000 nM, the IC50 (HCT116 (colon cancer); [5]) was 2400 ± 220 nM and the IC50 (HCT116 (colon cancer); HCT-116, read-out: IC50 HCT116) was 3600 nM. It also gave an IC50 [1] of 180 ± 20 nM and an IC50 (A549 (lung cancer)) of 7900 ± 680 nM.

— paper PMC7452071 (Acta Pharmaceutica Sinica. B, 2019)
